Experimental data published in ChEMBL document CHEMBL1671716, “Antimicrobial susceptibility patterns for recent clinical isolates of anaerobic bacteria in South Korea” (2010).
In brackets after ≈: the same amount, converted by molar mass.

How the values were obtained:
Assay type in all cases: functional
Bacteroides fragilis [1] = experiment: Antimicrobial activity against Bacteroides fragilis assessed as percent resistant isolates after 48 hrs by agar dilution method
How it was run: (§1)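 CLSI agar dilution on recent Korean clinical anaerobe isolates. Inoculum 10^5 CFU per spot by replicator. Plates incubated in an anaerobic chamber at 37°C for 48 h. For piperacillin plus tazobactam, tazobactam was held constant at 4 μg/ml. Resistance and susceptibility rates derived from MICs.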

Actinomyces naeslundii [2] = experiment: Antimicrobial activity against Actinomyces naeslundii assessed as percent resistant isolates after 48 hrs by agar dilution method; how it was run: as §1
Prevotella bivia = experiment: Antimicrobial activity against Prevotella bivia assessed as percent susceptible isolates after 48 hrs by agar dilution method
How it was run: (§2)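 CLSI agar dilution (M11-A7); inoculum 10^5 CFU applied by replicator; plates incubated anaerobically 48 h at 37°C. For piperacillin-tazobactam, tazobactam held constant at 4 μg/ml.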

Eubacterium sp. = experiment: Antimicrobial activity against Eubacterium sp. after 48 hrs by agar dilution method; how it was run: as §2
[3] = tested on: Peptoniphilus asaccharolyticus; experiment: Antimicrobial activity against Peptoniphilus asaccharolyticus assessed as percent resistant isolates after 48 hrs by agar dilution method; how it was run: as §1
Hoylesella oralis = experiment: Antimicrobial activity against Prevotella oralis after 48 hrs by agar dilution method; how it was run: as §2
Prevotella intermedia = experiment: Antimicrobial activity against Prevotella intermedia assessed as percent susceptible isolates after 48 hrs by agar dilution method; how it was run: as §2
Clostridioides difficile = experiment: Antimicrobial activity against Clostridium difficile assessed as percent resistant isolates after 48 hrs by agar dilution method
[4] = tested on: Parabacteroides distasonis; experiment: Antimicrobial activity against Bacteroides distasonis after 48 hrs by agar dilution method
How it was run: (§3)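 MICs on clinical anaerobe isolates by the CLSI agar dilution method. Inoculum of 10^5 CFU applied with a Steers replicator. Plates incubated 48 h at 37°C in an anaerobic chamber.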

[5] = tested on: Peptoniphilus asaccharolyticus; experiment: Antimicrobial activity against Peptoniphilus asaccharolyticus assessed as percent susceptible isolates after 48 hrs by agar dilution method; how it was run: as §2
Actinomyces israelii [6] = experiment: Antimicrobial activity against Actinomyces israelii assessed as percent susceptible isolates after 48 hrs by agar dilution method
Clostridium perfringens = experiment: Antimicrobial activity against Clostridium perfringens assessed as percent susceptible isolates after 48 hrs by agar dilution method
Bacteroides ovatus = experiment: Antimicrobial activity against Bacteroides ovatus assessed as percent susceptible isolates after 48 hrs by agar dilution method
Schaalia odontolytica = experiment: Antimicrobial activity against Actinomyces odontolyticus after 48 hrs by agar dilution method; how it was run: as §3
Actinomyces naeslundii [7] = experiment: Antimicrobial activity against Actinomyces naeslundii assessed as percent susceptible isolates after 48 hrs by agar dilution method
Phocaeicola vulgatus = experiment: Antimicrobial activity against Bacteroides vulgatus assessed as percent resistant isolates after 48 hrs by agar dilution method; how it was run: as §1
Bacteroides caccae = experiment: Antimicrobial activity against Bacteroides caccae after 48 hrs by agar dilution method; how it was run: as §3
[8] = tested on: Bifidobacterium adolescentis; experiment: Antimicrobial activity against Bifidobacterium adolescentis assessed as percent resistant isolates after 48 hrs by agar dilution method; how it was run: as §1
Schaalia meyeri = experiment: Antimicrobial activity against Actinomyces meyeri after 48 hrs by agar dilution method; how it was run: as §3
Eggerthella lenta = experiment: Antimicrobial activity against Eubacterium lentum after 48 hrs by agar dilution method; how it was run: as §2
[9] = tested on: Peptoniphilus asaccharolyticus; experiment: Antimicrobial activity against Peptoniphilus asaccharolyticus after 48 hrs by agar dilution method; how it was run: as §2
Fusobacterium varium = experiment: Antimicrobial activity against Fusobacterium varium after 48 hrs by agar dilution method; how it was run: as §2
Anaerococcus prevotii [10] = experiment: Antimicrobial activity against Anaerococcus prevotii assessed as percent resistant isolates after 48 hrs by agar dilution method; how it was run: as §1
Parvimonas micra = experiment: Antimicrobial activity against Peptostreptococcus micros assessed as percent susceptible isolates after 48 hrs by agar dilution method; how it was run: as §1
[11] = tested on: Bacteroides thetaiotaomicron; experiment: Antimicrobial activity against Bacteroides thetaiotaomicron assessed as percent resistant isolates after 48 hrs by agar dilution method; how it was run: as §1
Bacteroides fragilis [12] = experiment: Antimicrobial activity against Bacteroides fragilis after 48 hrs by agar dilution method; how it was run: as §3
Anaerococcus prevotii [13] = experiment: Antimicrobial activity against Anaerococcus prevotii assessed as percent susceptible isolates after 48 hrs by agar dilution method
Fusobacterium mortiferum = experiment: Antimicrobial activity against Fusobacterium mortiferum after 48 hrs by agar dilution method; how it was run: as §2
Actinomyces israelii [14] = experiment: Antimicrobial activity against Actinomyces israelii after 48 hrs by agar dilution method; how it was run: as §3

Work on `CO[C@@]1(NC(=O)C2SC(=C(C(N)=O)C(=O)O)S2)C(=O)N2C(C(=O)O)=C(CSc3nnnn3C)CS[C@@H]21` (some centres undefined) [CEFOTETAN] yielded an Activity (Bacteroides fragilis [1]) of 14%, an Activity (Actinomyces naeslundii [2]) of 15% and an Activity (Prevotella bivia) of 72%. It also gave an MIC50 (Eubacterium sp.) of 4 µg/mL (≈ 6.95 µM), an MIC90 (Eubacterium sp.) of 64 µg/mL (≈ 111 µM) and an Activity [3] of 0%. For the same compound, the MIC50 (Hoylesella oralis) was 4 µg/mL (≈ 6.95 µM), the MIC90 (Hoylesella oralis) was 64 µg/mL (≈ 111 µM) and the Activity (Prevotella intermedia) was 100%. The Activity (Clostridioides difficile) was 17%, the MIC50 [4] was over 128 µg/mL and the MIC90 [4] was over 128 µg/mL. It also gave an Activity [5] of 100%, an Activity (Actinomyces israelii [6]) of 85% and an Activity (Clostridium perfringens) of 100%. For the same compound, the Activity (Bacteroides ovatus) was 89%, the MIC50 (Schaalia odontolytica) was 4 µg/mL (≈ 6.95 µM) and the MIC90 (Schaalia odontolytica) was 64 µg/mL (≈ 111 µM). The Activity (Actinomyces naeslundii [7]) was 85%, the Activity (Phocaeicola vulgatus) was 86% and the MIC50 (Bacteroides caccae) was over 128 µg/mL. The MIC90 (Bacteroides caccae) was over 128 µg/mL, the Activity [8] was 0% and the MIC50 (Schaalia meyeri) was 4 µg/mL (≈ 6.95 µM). It also gave an MIC90 (Schaalia meyeri) of 64 µg/mL (≈ 111 µM), an MIC50 (Eggerthella lenta) of 4 µg/mL (≈ 6.95 µM) and an MIC90 (Eggerthella lenta) of 64 µg/mL (≈ 111 µM). The MIC50 [9] was 0.25 µg/mL (≈ 0.434 µM), the MIC90 [9] was 1 µg/mL (≈ 1.74 µM) and the MIC (Fusobacterium varium) was 0.06 µg/mL (≈ 0.104 µM). It also gave an Activity (Anaerococcus prevotii [10]) of 0%, an Activity (Parvimonas micra) of 31% and an Activity [11] of 86%. The MIC50 (Bacteroides fragilis [12]) was 8 µg/mL (≈ 13.9 µM), the MIC90 (Bacteroides fragilis [12]) was 64 µg/mL (≈ 111 µM) and the Activity (Anaerococcus prevotii [13]) was 100%. For the same compound, the MIC (Fusobacterium mortiferum) was 0.06 µg/mL (≈ 0.104 µM), the MIC50 (Actinomyces israelii [14]) was 4 µg/mL (≈ 6.95 µM) and the MIC90 (Actinomyces israelii [14]) was 64 µg/mL (≈ 111 µM).

With `CO[C@@]1(NC(=O)Cc2cccs2)C(=O)N2C(C(=O)O)=C(COC(N)=O)CS[C@@H]21` [CEFOXITIN] the Activity (Bacteroides fragilis [1]) was 5%, the Activity (Actinomyces naeslundii [2]) was 0% and the Activity (Prevotella bivia) was 89%. For the same compound, the MIC50 (Eubacterium sp.) was 2 µg/mL (≈ 4.68 µM), the MIC90 (Eubacterium sp.) was 16 µg/mL (≈ 37.4 µM) and the Activity [3] was 0%. It also gave an MIC50 (Hoylesella oralis) of 1 µg/mL (≈ 2.34 µM), an MIC90 (Hoylesella oralis) of 32 µg/mL (≈ 74.9 µM) and an Activity (Prevotella intermedia) of 100%. It also gave an Activity (Clostridioides difficile) of 100%, an MIC50 [4] of 32 µg/mL (≈ 74.9 µM) and an MIC90 [4] of 32 µg/mL (≈ 74.9 µM). For the same compound, the Activity [5] was 100%, the Activity (Actinomyces israelii [6]) was 92% and the Activity (Clostridium perfringens) was 100%. It also gave an Activity (Bacteroides ovatus) of 25%, an MIC50 (Schaalia odontolytica) of 2 µg/mL (≈ 4.68 µM) and an MIC90 (Schaalia odontolytica) of 16 µg/mL (≈ 37.4 µM). For the same compound, the Activity (Actinomyces naeslundii [7]) was 92%, the Activity (Phocaeicola vulgatus) was 7% and the MIC50 (Bacteroides caccae) was 32 µg/mL (≈ 74.9 µM). The MIC90 (Bacteroides caccae) was 32 µg/mL (≈ 74.9 µM), the Activity [8] was 0% and the MIC50 (Schaalia meyeri) was 2 µg/mL (≈ 4.68 µM). For the same compound, the MIC90 (Schaalia meyeri) was 16 µg/mL (≈ 37.4 µM), the MIC50 (Eggerthella lenta) was 2 µg/mL (≈ 4.68 µM) and the MIC90 (Eggerthella lenta) was 16 µg/mL (≈ 37.4 µM). It also gave an MIC50 [9] of at most 0.06 µg/mL, an MIC90 [9] of 0.5 µg/mL (≈ 1.17 µM) and an MIC (Fusobacterium varium) of 0.06 µg/mL (≈ 0.14 µM). It also gave an Activity (Anaerococcus prevotii [10]) of 0%, an Activity (Parvimonas micra) of 0% and an Activity [11] of 7%. For the same compound, the MIC50 (Bacteroides fragilis [12]) was 16 µg/mL (≈ 37.4 µM), the MIC90 (Bacteroides fragilis [12]) was 32 µg/mL (≈ 74.9 µM) and the Activity (Anaerococcus prevotii [13]) was 100%. The MIC (Fusobacterium mortiferum) was 0.06 µg/mL (≈ 0.14 µM), the MIC50 (Actinomyces israelii [14]) was 2 µg/mL (≈ 4.68 µM) and the MIC90 (Actinomyces israelii [14]) was 16 µg/mL (≈ 37.4 µM).

For `O=C(N[C@H](CO)[C@H](O)c1ccc([N+](=O)[O-])cc1)C(Cl)Cl` [CHLORAMPHENICOL], the Activity (Bacteroides fragilis [1]) was 0%, the Activity (Actinomyces naeslundii [2]) was 0% and the Activity (Prevotella bivia) was 100%. For the same compound, the MIC (Eubacterium sp.) was 1 µg/mL (≈ 3.09 µM), the MIC50 (Eubacterium sp.) was 1 µg/mL (≈ 3.09 µM) and the MIC90 (Eubacterium sp.) was 2 µg/mL (≈ 6.19 µM). It also gave an Activity [3] of 0%, an MIC50 (Hoylesella oralis) of 4 µg/mL (≈ 12.4 µM) and an MIC90 (Hoylesella oralis) of 8 µg/mL (≈ 24.8 µM). The Activity (Prevotella intermedia) was 100%, the Activity (Clostridioides difficile) was 0% and the MIC [4] was 4 µg/mL (≈ 12.4 µM). It also gave an MIC50 [4] of 4 µg/mL (≈ 12.4 µM), an MIC90 [4] of 8 µg/mL (≈ 24.8 µM) and an Activity [5] of 100%. The Activity (Actinomyces israelii [6]) was 92%, the Activity (Clostridium perfringens) was 100% and the Activity (Bacteroides ovatus) was 98%. For the same compound, the MIC (Schaalia odontolytica) was 1 µg/mL (≈ 3.09 µM), the MIC50 (Schaalia odontolytica) was 1 µg/mL (≈ 3.09 µM) and the MIC90 (Schaalia odontolytica) was 2 µg/mL (≈ 6.19 µM). The Activity (Actinomyces naeslundii [7]) was 92%, the Activity (Phocaeicola vulgatus) was 0% and the MIC (Bacteroides caccae) was 4 µg/mL (≈ 12.4 µM). It also gave an MIC50 (Bacteroides caccae) of 4 µg/mL (≈ 12.4 µM), an MIC90 (Bacteroides caccae) of 8 µg/mL (≈ 24.8 µM) and an Activity [8] of 0%. The MIC (Schaalia meyeri) was 1 µg/mL (≈ 3.09 µM), the MIC50 (Schaalia meyeri) was 1 µg/mL (≈ 3.09 µM) and the MIC90 (Schaalia meyeri) was 2 µg/mL (≈ 6.19 µM). The MIC (Eggerthella lenta) was 1 µg/mL (≈ 3.09 µM), the MIC50 (Eggerthella lenta) was 1 µg/mL (≈ 3.09 µM) and the MIC90 (Eggerthella lenta) was 2 µg/mL (≈ 6.19 µM). For the same compound, the MIC50 [9] was 2 µg/mL (≈ 6.19 µM), the MIC90 [9] was 4 µg/mL (≈ 12.4 µM) and the MIC (Fusobacterium varium) was 0.13 µg/mL (≈ 0.402 µM). The Activity (Anaerococcus prevotii [10]) was 0%, the Activity (Parvimonas micra) was 0% and the Activity [11] was 0%. The MIC50 (Bacteroides fragilis [12]) was 4 µg/mL (≈ 12.4 µM), the MIC90 (Bacteroides fragilis [12]) was 4 µg/mL (≈ 12.4 µM) and the Activity (Anaerococcus prevotii [13]) was 93%. It also gave an MIC (Fusobacterium mortiferum) of 0.13 µg/mL (≈ 0.402 µM), an MIC (Actinomyces israelii [14]) of 1 µg/mL (≈ 3.09 µM) and an MIC50 (Actinomyces israelii [14]) of 1 µg/mL (≈ 3.09 µM). It also gave an MIC90 (Actinomyces israelii [14]) of 2 µg/mL (≈ 6.19 µM).
